# Test results taken from ChEMBL document CHEMBL3352425, “Development of αGlcN(1↔1)αMan-based lipid A mimetics as a novel class of potent Toll-like receptor 4 agonists” (J Med Chem, 2014).
# Active and inactive are the calls of the source. The rule behind the calls is not given here.
# Legend:
# [1] = tested on: THP-1; assay: Induction of TNFalpha expression in human THP1 cells after 18 hrs by ELISA; type: functional, cell-based
# Procedure, shortened: (§1)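 THP-1 cells in RPMI-1640 with 2 mM L-glutamine, antibiotics, 10% FCS; 10⁵ cells/well differentiated with 200 nM TPA for 24 h. Non-adherent cells washed off, 1 h recovery, then stimulated 18 h at indicated concentrations; E. coli Re-LPS or O111:B4 LPS as reference. DMSO stocks diluted in medium, final DMSO ≤0.01%. Supernatants assayed by ELISA.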
# [2] = tested on: THP-1; assay: Induction of IL8 expression in human THP1 cells after 18 hrs by ELISA; type: functional, cell-based; procedure, shortened: as §1
# [3] = tested on: THP-1; assay: Induction of MCP1 expression in human THP1 cells after 18 hrs by ELISA; type: functional, cell-based; procedure, shortened: as §1
# [4] = Induction of TNFalpha level in C57BL/6J mouse BMDM at 1 nM after 16 hrs by ELISA; type: functional
# Procedure, shortened: (§2)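 C57BL/6J bone marrow cells were differentiated 6 days with 40 ng/mL M-CSF in RPMI with 20% FBS, then seeded at 1 × 10⁶ cells/mL in RPMI with 10% FBS. After 24 h, cells were stimulated for 16 h, with nM concentrations based on compound MW. Supernatant cytokines were measured by ELISA.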
# [5] = tested on: BMDM; assay: Induction of IL-6 level in C57BL/6J mouse BMDM after 16 hrs by ELISA; type: functional
# Procedure, shortened: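 Bone marrow flushed from femur and tibia, erythrocytes lysed (0.88% ammonium chloride, 15 min, 37 °C), differentiated 6 days in RPMI/20% FBS with 40 ng/mL M-CSF. Replated at 1 × 10⁶ cells/mL in RPMI/10% FBS, stimulated after 24 h for 16 h. Nanomolar doses calculated from MW. DMSO stocks diluted in medium, final DMSO ≤0.01%. Supernatant IL-6 by ELISA.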
# [6] = Cytotoxicity against human DC by propidium iodide staining
# Procedure, shortened: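 Immature monocyte-derived DCs were stimulated with compound across a wide concentration range, and cytotoxicity was assessed by propidium iodide staining.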
# [7] = organism: Homo sapiens; assay: Induction of IL6 release in human DC at 1 ng/ml by Luminex
# [8] = organism: Homo sapiens; assay: Induction of IL12 release in human DC at 1 ng/ml by Luminex
# [9] = organism: Homo sapiens; assay: Induction of IL10 release in human DC at 1 ng/ml by Luminex
# [10] = organism: Homo sapiens; assay: Induction of TNFalpha release in human DC at 1 ng/ml by Luminex
# [11] = Induction of human DC maturation assessed as upregulation of CD86 at 10 ng/ml after 24 hrs by flow cytometry; type: functional
# [12] = molecular target: Toll-like receptor 4 (Homo sapiens) (UniProt O00206); assay: Agonist activity at human TLR4 expressed in HEK293 cells coexpressed with human MD2/CD14 assessed as activation of NFkappaB signaling at 10 ng/ml after 20 to 24 hrs by NFkappaB reporter assay; type: cell-based
# Procedure, shortened: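 HEK-Blue hTLR4 cells (HEK293 co-transfected with hTLR4/MD-2/CD14), 25000 per well, were stimulated with compound diluted in DMEM with 10% FCS (final DMSO ≤0.005–0.01%) for 20–24 h at 37 °C, 5% CO2. Secreted SEAP in the supernatant was read with QUANTI-Blue at 650 nm. Data were pooled from n = 3 independent experiments, SEM.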
# [13] = molecular target: Toll-like receptor 4 (Homo sapiens) (UniProt O00206); assay: Agonist activity at human TLR4 in human THP1 cells assessed as induction of MyD88 signaling after 18 hrs by ELISA; type: cell-based; conditions: THP-1
# Procedure, shortened: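 THP-1 cells were seeded at 10⁵ per well and differentiated to macrophage-like cells with 200 nM TPA for 24 h. Non-adherent cells were washed off, and the remainder rested 1 h in fresh complete RPMI with 10% FCS. Cells were then stimulated for 18 h, and TNF-α, IL-8 and MCP-1 in the supernatants were measured by ELISA.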
# [14] = Induction of IL-6 level in C57BL/6J mouse BMDM at 1 nM after 16 hrs by ELISA; type: functional; procedure, shortened: as §2
# [15] = Induction of human DC maturation assessed as upregulation of MHC class 1 at 10 ng/ml after 24 hrs by flow cytometry; type: functional
# [16] = Induction of human DC maturation assessed as upregulation of MHC class 2 at 10 ng/ml after 24 hrs by flow cytometry; type: functional
# Toll-like receptor 4 (Homo sapiens), sequence (O00206 whole entry): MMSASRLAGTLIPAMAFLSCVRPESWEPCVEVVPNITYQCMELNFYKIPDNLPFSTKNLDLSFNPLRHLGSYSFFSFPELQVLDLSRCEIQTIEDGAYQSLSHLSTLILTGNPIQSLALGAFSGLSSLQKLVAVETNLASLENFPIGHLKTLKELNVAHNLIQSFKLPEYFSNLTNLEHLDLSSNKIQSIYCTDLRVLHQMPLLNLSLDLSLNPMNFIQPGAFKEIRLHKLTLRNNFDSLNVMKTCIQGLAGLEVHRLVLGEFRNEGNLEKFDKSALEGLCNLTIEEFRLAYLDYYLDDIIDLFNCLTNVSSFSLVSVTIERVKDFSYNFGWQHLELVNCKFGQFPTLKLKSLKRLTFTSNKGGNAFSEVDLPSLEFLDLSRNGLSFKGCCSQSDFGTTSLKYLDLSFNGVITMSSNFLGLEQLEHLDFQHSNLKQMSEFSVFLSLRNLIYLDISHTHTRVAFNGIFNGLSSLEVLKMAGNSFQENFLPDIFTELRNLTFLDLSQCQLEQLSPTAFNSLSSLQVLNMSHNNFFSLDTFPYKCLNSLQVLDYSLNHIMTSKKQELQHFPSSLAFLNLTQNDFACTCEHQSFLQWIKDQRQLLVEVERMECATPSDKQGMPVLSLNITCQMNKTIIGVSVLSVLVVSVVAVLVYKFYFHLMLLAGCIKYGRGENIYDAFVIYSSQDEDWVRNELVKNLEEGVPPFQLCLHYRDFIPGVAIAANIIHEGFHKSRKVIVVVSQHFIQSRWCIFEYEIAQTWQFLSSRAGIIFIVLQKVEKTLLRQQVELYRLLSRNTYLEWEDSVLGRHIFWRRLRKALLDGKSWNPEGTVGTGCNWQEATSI
SMILES,Activity [1],Activity [2],Activity [3],Activity [4],Activity [5],Activity [6],Activity [7],Activity [8],Activity [9],Activity [10],Activity [11],Activity [12],Activity [13],Activity [14],Activity [15],Activity [16]
CCCCCCCCCCCCCC(=O)O[C@H](CCCCCCCCCCC)CC(=O)O[C@@H]1[C@@H](NC(=O)C[C@@H](CCCCCCCCCCC)OC(=O)CCCCCCCCCCC)[C@@H](O[C@H]2O[C@H](CO)[C@@H](OC(=O)C[C@H](CCCCCCCCCCC)OC(=O)CCCCCCCCCCC)[C@H](O)[C@@H]2OC)O[C@H](CO)[C@H]1OP(=O)(O)O,inactive,inactive,inactive,500 pg/mL,Dose-dependent effect,Non-toxic,inactive,inactive,inactive,inactive,–,–,–,–,–,–
CCCCCCCCCCCCCC(=O)O[C@H](CCCCCCCCCCC)CC(=O)N[C@H]1[C@H](OC[C@H]2O[C@H](OP(=O)(O)O)[C@H](NC(=O)C[C@H](O)CCCCCCCCCCC)[C@@H](OC(=O)C[C@H](O)CCCCCCCCCCC)[C@@H]2O)O[C@H](CO)[C@@H](OP(=O)(O)O)[C@@H]1OC(=O)C[C@@H](CCCCCCCCCCC)OC(=O)CCCCCCCCCCCCC,–,–,–,2000 pg/mL,–,–,–,–,–,–,–,–,–,–,–,–
CCCCCCCCCCCCCC(=O)O[C@H](CCCCCCCCCCC)CC(=O)O[C@@H]1[C@@H](NC(=O)C[C@@H](CCCCCCCCCCC)OC(=O)CCCCCCCCCCC)[C@@H](O[C@H]2O[C@H](COP(=O)(O)O)[C@@H](OC(=O)C[C@H](CCCCCCCCCCC)OC(=O)CCCCCCCCCCC)[C@H](O)[C@@H]2OC)O[C@H](CO)[C@H]1OP(=O)(O)O,Dose-dependent effect,Dose-dependent effect,Active,4000 pg/mL,–,Non-toxic,Active,Active,Active,Active,Active,Active,Active,1500 pg/mL,Active,Active
CCCCCCCCCCCCCC(=O)O[C@H](CCCCCCCCCCC)CC(=O)O[C@@H]1[C@@H](NC(=O)C[C@@H](CCCCCCCCCCC)OC(=O)CCCCCCCCCCC)[C@@H](O[C@H]2O[C@H](COP(=O)(O)O)[C@@H](OC(=O)C[C@H](CCCCCCCCCCC)OC(=O)CCCCCCCCC)[C@H](O)[C@@H]2OC)O[C@H](CO)[C@H]1OP(=O)(O)O,Dose-dependent effect,Dose-dependent effect,Active,4000 pg/mL,–,Non-toxic,–,–,–,–,–,–,Active,1500 pg/mL,–,–
